Measured values: PMC4301737 (Journal of molecular biology, 2009)
Read-outs that look alike come from different tables or passages of the source.

Key:
BpeGReg [1] = experiment: Ligand binding kinetics and affinity of BpeGReg; design: species or system Bordetella pertussis; settings: 25°C, 100 mM NaPi, pH 7.5
Method in brief: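 His-tagged protein purified by Co2+-affinity, used at 2–5 µM. O2 kon by flash photolysis at 436 or 414 nm with 64–1024 µM O2. O2 koff by stopped-flow at 436 nm, oxy protein mixed with 1 mM dithionite. CO kon by photolysis at 419 nm with 30–480 µM CO. CO koff: 3.5 µM CO-bound protein (20 µM CO) displaced by 500 µM NO at 423 nm. NO kon by photolysis at 435 nm with 15–60 µM NO. Rates taken from linear kobs-versus-ligand plots over ≥4 concentrations.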

[2] = biological target: sperm-whale myoglobin (SWMb); settings: ref Springer et al.[23], cited from earlier work
HemAT-Bs = settings: ref Zhang et al.[22], cited from earlier work
BpeGReg [3] = experiment: Enzymatic diguanylate cyclase assay; type: biochemical, Bordetella pertussis

Which CO koff (BpeGReg [1]) does the source give for `[C-]#[O+]` [CO, carbon-monoxide] here?
The CO koff was 0.056 s⁻¹.

And the Kd ([2]; read-out: CO Kd)?
The Kd was 37 nM.

And the CO koff [2]?
Its CO koff is 0.019 s⁻¹.

What about the Kd (HemAT-Bs; read-out: CO Kd) of the same molecule?
Its Kd is 200 nM.

And the CO koff (HemAT-Bs)?
Its CO koff is 0.067 s⁻¹.

With `O=O` [O2, oxygen] as the molecule, how does the O2 koff (BpeGReg [1]) read?
Its O2 koff is 4.5 s⁻¹.

What about the Kd (BpeGReg [1]; read-out: O2 Kd) of the same molecule?
The Kd was 640 nM.

And the Kd ([2]; read-out: O2 Kd)?
Its Kd is 880 nM.

What about the O2 koff [2] of the same molecule?
The O2 koff was 15 s⁻¹.

And the “drop in activity in the absence of O2” value (BpeGReg [3]; 5 µM BpeGReg in air (Fe(II)O2) vs anaerobic (Fe(II)), 500 µM GTP, PDE-coupled)?
The value was 13 fold.

What about the “rate of O2-bound BpeGReg relative to unliganded ferrous form” value (BpeGReg [3]; PDE-coupled assay) of the same molecule?
Its value is 10 times.

And the “initial rate of c-di-GMP production by O2-bound BpeGReg” value (BpeGReg [3]; PDE-coupled assay, 500 µM GTP)?
The value was 2.5 min⁻¹.

What about the “c-di-GMP production by liganded state of BpeGReg” value (BpeGReg [3]; compared to the unliganded, CO- and NO-bound forms, HPLC-MS and TLC) of the same molecule?
The value was “highest amount of c-di-GMP per mole of protein”.

For `Nc1nc2c(ncn2[C@@H]2O[C@@H]3COP(=O)(O)O[C@H]4[C@@H](O)[C@H](n5cnc6c(=O)[nH]c(N)nc65)O[C@@H]4COP(=O)(O)O[C@H]3[C@H]2O)c(=O)[nH]1` [c-di-GMP, bis-(3’–5’)-cyclic diguanosine monophosphate], which “effect on BpeGReg-catalyzed reaction” value (BpeGReg [3]; 20 µM c-di-GMP added at start, 1 µM oxy-BpeGReg, 500 µM GTP) is on record?
The value was “strongly inhibited”.
